Results published in ChEMBL document CHEMBL2406962, “Adenosine Dioxolane Nucleoside Phosphoramidates as Antiviral Agents for Human Immunodeficiency and Hepatitis B Viruses” (ACS Med Chem Lett, 2013).

How the values were obtained:
Huh-7 = assay: Cytotoxicity against human HuH7 cells after 2 to 4 days by MTT assay; assay type: cell-based
Hepatitis B virus = assay: Antiviral activity against Hepatitis B virus infected in human HepAD38 cells after 5 days; assay type: functional, organism-based; conditions: HePAD38, 120 h
CCRF-CEM = assay: Cytotoxicity against human CEM cells after 2 to 4 days by MTT assay; assay type: cell-based
Method in brief: (§1)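 Cytotoxicity in human PBM cells, Vero (African green monkey kidney epithelial) cells and CEM (human T-cell-derived line) cells, with compounds tested up to 100 μM.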

[1] = test system: Human immunodeficiency virus 1; assay: Antiviral activity against Human immunodeficiency virus 1 LAI infected in PHA-stimulated human PBMC; assay type: functional, organism-based
PBMC [2] = assay: Drug metabolism in human PBMC assessed as dioxolane-A triphosphate level measured per 10^6 cells at 50 uM after 4 hrs by LC-MS/MS analysis; assay type: ADME, cell-based; set-up: unit: pmol/10^6 cells
PBMC [3] = assay: Cytotoxicity against human PBMC after 2 to 4 days by MTT assay; assay type: cell-based; method in brief: as §1
Vero = assay: Cytotoxicity against African green monkey Vero cells after 2 to 4 days by MTT assay; assay type: cell-based; conditions: chlorocebus sabaeus; method in brief: as §1
HepG2 = assay: Cytotoxicity against human HepG2 cells after 2 to 4 days by neutral red dye uptake assay; assay type: cell-based
PBMC [4] = assay: Drug metabolism in human PBMC assessed as 6-cyclopropylamino purine dioxolane triphosphate level measured per 10^6 cells at 50 uM after 4 hrs by LC-MS/MS analysis; assay type: ADME, cell-based
in vivo = conditions: mouse

Row | SMILES | CC50 (Huh-7) [µM] | EC50 (Hepatitis B virus) [µM] | CC50 (CCRF-CEM) [µM] | EC50 [1] [µM] | Drug metabolism (PBMC [2]) [pmol] | CC50 (PBMC [3]) [µM] | CC50 (Vero) [µM] | CC50 (HepG2) [µM] | Drug metabolism (PBMC [4]) [pmol] | LD50 (in vivo) [mg/kg]
1 | CCOC(=O)CCc1ccccc1OP(=O)(N[C@@H](C)C(=O)OCC)OC[C@@H]1OC[C@H](n2cnc3c(N)ncnc32)O1 (stereo partly drawn) | 12 | 0.3 | 53 | 0.0033 | 90 | 12 | 36 | > 100 |  | 
2 | CCOC(=O)[C@H](C)NP(=O)(OC[C@@H]1OC[C@H](n2cnc3c(NC4CC4)ncnc32)O1)Oc1ccccc1 (stereo partly drawn) | > 100 | 0.8 | > 100 | 0.086 | 0.11 | > 100 | > 100 | > 100 | 0.13 | 
3 | CCOC(=O)[C@H](C)NP(=O)(OC[C@@H]1OC[C@H](n2cnc3c(N)ncnc32)O1)Oc1ccccc1 (stereo partly drawn) | 7.3 | 0.03 | 18 | 0.00056 | 200 | 2 | 80 | > 100 |  | 
4 | CCOC(=O)CCc1ccccc1OP(=O)(N[C@@H](C)C(=O)OCC)OC[C@@H]1OC[C@H](n2cnc3c(OC)ncnc32)O1 (stereo partly drawn) | 80 | > 10 | > 100 | 0.42 |  | > 100 | 93 | > 100 |  | 
5 | CCOC(=O)CCc1ccccc1OP(=O)(N[C@@H](C)C(=O)OCC)OC[C@@H]1OC[C@H](n2cnc3c(NC4CC4)ncnc32)O1 (stereo partly drawn) | 65 | > 10 | > 100 | 0.77 | 0.14 | > 100 | > 100 | > 100 | 0.19 | 
6 | OC[C@@H]1OC[C@H](n2cnc3c(NC4CC4)ncnc32)O1 | > 100 | > 10 | > 100 | 92 |  | > 100 | > 100 | > 100 |  | 
7 | CC(C)OC(=O)CCc1ccccc1OP(=O)(N[C@@H](C)C(=O)OC(C)C)OC[C@@H]1OC[C@H](n2cnc3c(NC4CC4)ncnc32)O1 (stereo partly drawn) | 57 | > 10 | 84 | 11 |  | > 100 | > 100 | > 100 |  | 
8 | Oc1ccccc1 [PHENOL] |  |  |  |  |  |  |  |  |  | 270
9 | COc1ncnc2c1ncn2[C@H]1CO[C@@H](COP(=O)(N[C@@H](C)C(=O)OC(C)C)Oc2ccccc2CCC(=O)OC(C)C)O1 (stereo partly drawn) | 52 | > 10 | > 100 | 7 |  | > 100 | > 100 | > 100 |  | 
10 | Nc1ncnc2c1ncn2[C@H]1CO[C@@H](CO)O1 |  |  |  |  | 0.18 |  |  |  |  | 
11 | CCOC(=O)[C@H](C)NP(=O)(OC[C@@H]1OC[C@H](n2cnc3c(OC)ncnc32)O1)Oc1ccccc1 (stereo partly drawn) | 80 | > 10 | > 100 | 0.34 |  | > 100 | > 100 | > 100 |  | 
12 | Nc1nc(N)c2ncn([C@H]3CO[C@@H](CO)O3)c2n1 [AMDOXOVIR] | > 100 | > 9 | > 100 | 0.4 |  | > 100 | > 100 | > 100 |  | 
